According to ChEMBL document CHEMBL1143960:
The source made the active and inactive calls. No cut-off for these calls is given here.

Tests used:
Type in all cases: functional, cell-based
[1] = system: PC-3M; assay: Cytotoxicity against human PC3M cells at 50 nM by MTT assay
[2] = system: PC-3M; assay: Anti-invasive activity against human PC3M cells at 50 nM
[3] = system: PC-3M; assay: Antiproliferative activity against human PC3M cells at 5 to 50 nM by MTT assay
[4] = system: PC-3M; assay: Effect on paracellular permeability of calcitonin-treated human PC3M cells
Summary of the method: (§1)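 PC-3M grown at confluency on Transwell filters in complete medium until TER developed. Tetramethylrhodamine-dextran (4 kDa, 1 mg/mL in HBSS) added to upper chamber, HBSS in lower.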

[5] = system: PC-3M; assay: Effect on paracellular permeability of human PC3M cells; summary of the method: as §1
[6] = system: PC-3M; assay: Effect on baseline transepithelial resistance in human PC3M cells
Summary of the method: (§2)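 PC-3M plated at confluency on Transwell filters (0.4 µm pores) in complete medium with 25 mM Hepes, pH 7.4. Cultured with or without CT (50 nM). TER measured in duplicate wells every 12 h with a voltohmmeter. Values blank-subtracted (filter plus bathing medium) and normalized to filter area.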

[7] = system: PC-3M; assay: Effect on calcitonin-stimulated decrease in transepithelial resistance in human PC3M cells; summary of the method: as §2

Which Activity [1] does the source give for `C/C1=C\[C@H](O)C[C@@](C)(O)/C=C/[C@H](C(C)C)C[C@@H](O)/C(C)=C/CC1` here?
Its Activity is “inactive”.

And the Activity [2]?
Its Activity is “Active”.

What does the source list for `CCNC(=O)O[C@H]1/C=C(\C)CC/C=C(\C)CC[C@@H](C(C)C)/C=C/[C@](C)(O)C1`?
Activity [3]: Active; Activity [4]: Active; Activity [5]: Active; Activity [2]: Active; Activity [6]: Active; Activity [7]: Active

With `C/C1=C\[C@H](OC(=O)NCCCl)C[C@@](C)(O)/C=C/[C@H](C(C)C)CC/C(C)=C/CC1` as the compound, how does the Activity [3] read?
Its Activity is “Active”.

And the Activity [2]?
The Activity was “Active”.

Which Activity [2] does the source give for `C/C1=C\[C@H](O)C[C@@](C)(O)/C=C/[C@H](C(C)C)CC/C(CO)=C/CC1` here?
The Activity was “Active”.

For `C/C1=C\C[C@@H](O)/C(C)=C/[C@H](O)C[C@@](C)(O)/C=C/[C@H](C(C)C)CC1`, which Activity [2] is on record?
Its Activity is “Active”.

For `C/C1=C\[C@H](OC(=O)NCc2ccccc2)C[C@@](C)(O)/C=C/[C@H](C(C)C)CC/C(C)=C/CC1`, which Activity [3] is on record?
The Activity was “Active”.

And the Activity [2]?
The Activity was “Active”.

`C/C1=C\CC/C(CO)=C/[C@H](O)C[C@@](C)(O)/C=C/[C@H](C(C)C)CC1` was tested. Which Activity [2] did it give?
Its Activity is “Active”.
